In ChEMBL document CHEMBL1147644, “Dipeptide nitrile inhibitors of cathepsin K” (Bioorg Med Chem Lett, 2006):

Experiments:
Procathepsin L = Procathepsin L (Homo sapiens, UniProt P07711); test: Inhibition of recombinant human cathepsin L
Cathepsin K = target: T1, Cathepsin K (Homo sapiens, UniProt P43235); test: Inhibition of recombinant human cathepsin K
T1 sequence (P43235 whole entry): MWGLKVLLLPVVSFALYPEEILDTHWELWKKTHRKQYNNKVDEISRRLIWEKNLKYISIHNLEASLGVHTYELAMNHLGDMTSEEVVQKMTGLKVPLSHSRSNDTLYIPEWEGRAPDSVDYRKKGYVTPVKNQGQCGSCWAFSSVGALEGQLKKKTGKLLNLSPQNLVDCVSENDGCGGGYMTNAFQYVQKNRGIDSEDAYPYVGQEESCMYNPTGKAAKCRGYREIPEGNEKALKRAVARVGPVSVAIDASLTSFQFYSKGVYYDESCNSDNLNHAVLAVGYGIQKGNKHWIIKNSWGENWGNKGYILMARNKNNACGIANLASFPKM

Cathepsin S = Cathepsin S (Homo sapiens, UniProt P25774); test: Inhibition of recombinant human cathepsin S
Cathepsin S, sequence (P25774 whole entry): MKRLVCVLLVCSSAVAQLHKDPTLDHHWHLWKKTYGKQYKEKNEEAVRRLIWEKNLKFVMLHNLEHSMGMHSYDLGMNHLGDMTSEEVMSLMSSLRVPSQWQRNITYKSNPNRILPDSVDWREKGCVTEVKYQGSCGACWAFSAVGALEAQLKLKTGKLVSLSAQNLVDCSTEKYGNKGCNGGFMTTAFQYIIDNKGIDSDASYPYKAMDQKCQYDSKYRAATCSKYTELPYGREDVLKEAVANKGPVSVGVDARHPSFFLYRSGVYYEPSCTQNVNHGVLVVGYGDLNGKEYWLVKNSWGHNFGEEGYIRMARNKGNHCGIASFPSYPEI

[1] = Volume of distribution in rat; assay type: ADME, organism-based; conditions: in vivo, read-out: Vss
In short: (§1)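 Cassette dosing of six compounds to conscious, fed, permanently cannulated rats. IV bolus of 1 mg kg^-1 in N-methyl-2-pyrrolidone/PEG200 (30:70, v/v). Oral dose of 3 mg kg^-1, dissolved or suspended with sonication in 1% tartaric acid plus 1% carboxymethyl cellulose in water. Same animals received both routes, with a 48 h washout between them. Femoral arterial blood sampled over 24 h. Plasma extracted by acetonitrile precipitation and parent drug quantified by HPLC/MS.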

[2] = Oral bioavailability in rat; assay type: ADME, organism-based; conditions: in vivo; in short: as §1
Rattus norvegicus = test: Cmax in rat at 3 mg/kg, po normalized to 1 mg/kg; assay type: ADME, organism-based; set-up: dose 3 mg/kg, route oral; conditions: in vivo; in short: as §1
[3] = Clearance in rat; assay type: ADME, organism-based; conditions: in vivo; in short: as §1
[4] = Terminal half life in rat; assay type: ADME, organism-based; conditions: in vivo; in short: as §1

Procathepsin L, sequence (P07711 whole entry): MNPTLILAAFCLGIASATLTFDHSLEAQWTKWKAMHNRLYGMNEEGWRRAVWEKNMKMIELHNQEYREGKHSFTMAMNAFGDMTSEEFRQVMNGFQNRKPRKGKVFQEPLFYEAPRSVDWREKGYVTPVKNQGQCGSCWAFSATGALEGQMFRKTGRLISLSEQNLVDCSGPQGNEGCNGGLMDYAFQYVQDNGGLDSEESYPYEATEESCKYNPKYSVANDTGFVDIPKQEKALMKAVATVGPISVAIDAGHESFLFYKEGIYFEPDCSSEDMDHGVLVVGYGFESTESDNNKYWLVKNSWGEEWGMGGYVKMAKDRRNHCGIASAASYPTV

Row | IC50 (Procathepsin L) [nM] | IC50 (Cathepsin K) [nM] | IC50 (Cathepsin S) [nM] | Vd [1] [L/kg] | bioavailability [2] [%] | Cmax (Rattus norvegicus) [nM] | clearance [3] [mL/min/kg] | half-life [4] [h] | Structure (SMILES)
1 | 9900 | 48 | > 10000 |  |  |  |  |  | Cc1ccc(C[C@@H](C#N)NC(=O)[C@H](CC(C)C)NC(=O)OCc2ccccc2)cc1
2 | 2800 | 240 | 900 |  |  |  |  |  | CC(C)C[C@H](NC(=O)OCc1ccccc1)C(=O)N[C@H](C#N)COC(C)(C)C
3 | 1700 | 9 | 969 | 4.6 | 26.4 | 44.3 | 45 | 2.2 | CC(C)C[C@H](NC(=O)OCc1ccccc1)C(=O)N[C@H](C#N)COCc1ccccc1
4 | 1100 | 63 | 700 |  |  |  |  |  | COc1ccc(C[C@@H](C#N)NC(=O)[C@H](CC(C)C)NC(=O)OCc2ccccc2)cc1
5 | 7700 | 120 | 2300 |  |  |  |  |  | Cc1cccc(C[C@@H](C#N)NC(=O)[C@H](CC(C)C)NC(=O)OCc2ccccc2)c1
6 | 190 | 430 | 41 |  |  |  |  |  | CC(C)C[C@H](NC(=O)C(C)(C)Nc1ccc(Cl)cc1)C(=O)N[C@H](C#N)COCc1ccccc1
7 | 330 | 9 | 180 | 18 | 3.5 | 2.5 | 320 | 1 | CC(C)C[C@H](NC(=O)CN1CCN(c2ccncc2)CC1)C(=O)N[C@H](C#N)COCc1ccccc1
8 | 154 | < 1 | 29 |  |  |  |  |  | CC(C)C[C@H](NC(=O)c1cc2ccccc2[nH]1)C(=O)N[C@H](C#N)COCc1ccccc1
9 | 660 |  | 240 |  |  |  |  |  | Cc1nccn1CC(=O)N[C@@H](CC(C)C)C(=O)N[C@H](C#N)COCc1ccccc1
10 | 83 | < 1 | 47 | 7.7 | 30.1 | 51.1 | 82 | 1.4 | CC(C)C[C@H](NC(=O)c1cc2ccccc2n1C)C(=O)N[C@H](C#N)COCc1ccccc1
11 | 110 | 24 | 130 | 4.3 | 4.6 | 11.3 | 396 | 0.2 | Cc1nc[nH]c1CC(=O)N[C@@H](CC(C)C)C(=O)N[C@H](C#N)COCc1ccccc1
12 | < 30 | < 1 | 52 | 13.6 | 10.1 | 3.5 | 141 | 3.1 | CC(C)C[C@H](NC(=O)C(C)(C)Oc1ccc(Cl)cc1)C(=O)N[C@H](C#N)COCc1ccccc1
13 | 8000 | 43 | > 10000 |  |  |  |  |  | CC(C)C[C@H](NC(=O)OCc1ccccc1)C(=O)N[C@H](C#N)Cc1ccc(C(F)(F)F)cc1
14 | 1200 | 83 | 140 |  |  |  |  |  | CC(C)C[C@H](NC(=O)CN1CCC(c2ccccc2)CC1)C(=O)N[C@H](C#N)COCc1ccccc1
15 | > 10000 | > 1000 | > 10000 |  |  |  |  |  | CC(C)C[C@H](NC(=O)OCc1ccccc1)C(=O)N[C@H](C#N)Cc1ccc(OCc2ccccc2)cc1
16 | 1400 | 398 | > 10000 |  |  |  |  |  | CC(C)C[C@H](NC(=O)OCc1ccccc1)C(=O)N[C@H](C#N)Cc1ccc(OC(C)(C)C)cc1
